From article PMC11374989 (Asian Journal of Pharmaceutical Sciences, 2024)
In brackets after ≈: the same amount, converted by molar mass.

What was measured:
NF-κB (p65) = experiment: Immunohistochemical observation of skin; type: in vivo, BALB/c-nu mice; settings: after 7 d topical hydrogel, vs control group, n = 3
In short: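 P. acnes-infected nude mice were treated topically with 1 mg/ml hydrogel. Skin was collected at the end of treatment and paraffin sections were immunostained with mouse anti-NF-κB p65 antibody (1:400). Staining was quantified as average optical density (AOD) per group by image analysis.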

P. acnes [1] = experiment: In vivo antibacterial efficiency; set-up: species or system BALB/c-nu mice; settings: after 7 d of treatment, vs control, n = 3
In short: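 Six-week-old male BALB/c-nu mice were acclimatized for 3 d. They received daily intradermal dorsal injections of P. acnes at 1.5 x 10^8 CFU/ml, 0.05 ml/10 g. Test compound in 1 mg/ml Carbopol 940 hydrogel was applied topically at 0.05 g/10 g; controls were untreated. At the end, 8 mm punch biopsies were homogenized in 2 ml PBS and diluted 10 times. A 0.1 ml aliquot was plated on RCM and grown anaerobically at 37 °C for 48 h. Colonies were counted and expressed as treated vs control (%).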

P. acnes [2] = experiment: Minimum inhibition concentration; type: cell-based, Propionibacterium acnes; settings: P. acnes (GDMCC 1.243), anaerobic, 1.5 × 10^6 CFU/ml, 48 h
In short: (§1)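 The parent compound was dissolved in DMSO/saline (1:9) and NPs were diluted in water. Samples were serially diluted (1:1 to 1:256, v/v) in LB or RCM broth and incubated 48 h with bacteria. Growth was scored visually. P. acnes (GDMCC 1.243) was grown on RCM at 37 °C anaerobically; S. aureus (GDMCC 1.1220) and S. epidermidis (GDMCC 1.143) were grown on NA at 37 °C.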

[3] = test system: P. acnes-induced skin inflammation; experiment: P. acnes infection; type: in vivo, BALB/c-nu mice
In short: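 Six-week-old male BALB/c-nu mice were acclimatized 3 d. They received P. acnes (1.5 × 10^8 CFU/ml) daily by intradermal injection into dorsal skin at 0.05 ml/10 g; the blank group was not injected. Test compound in 1 mg/ml Carbopol 940 hydrogel was applied topically to the inflamed area at 0.05 g/10 g; controls were left untreated. Swelling length and width were measured by caliper, with volume V = a×b²/2.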

TNF-α = experiment: Anti-inflammatory activity, ELISA, LPS-treated HaCaT cells; type: cell-based; settings: 5 µmol/l for 12 h, then 1 µg/ml LPS 24 h, vs LPS, n = 3
In short: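 HaCaT cells were grown in DMEM with 10% FBS and 1% penicillin at 37 °C and 5% CO2. They were seeded in 6-well plates and precultured to 80% confluence. Test compound was given for 12 h, then 1 µg/ml LPS for 24 h. Medium-only (36 h) and LPS-only groups served as controls. TNF-α in the supernatant was measured by ELISA; n = 3.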

Sep. = experiment: Minimum inhibition concentration; type: cell-based, Staphylococcus epidermidis; settings: Sep. (GDMCC 1.143), 1.5 × 10^6 CFU/ml, 48 h
In short: as §1

Sau. = experiment: Minimum inhibition concentration; type: cell-based, Staphylococcus aureus; settings: Sau. (GDMCC 1.1220), 1.5 × 10^6 CFU/ml, 48 h
In short: as §1

[4] = Oil-water distribution coefficient; type: physicochemical; settings: n-octanol/water, logP Average, 25 °C, n = 3
IL-8 mRNA = experiment: RT-PCR of inflammatory factors, LPS-treated HaCaT cells; type: cell-based; settings: 5 µmol/l for 12 h, then 1 µg/ml LPS 24 h, n = 3
[5] = Visualization of skin penetration by CLSM; type: in vitro ADME, BALB/c-nu nude mice; settings: 6 h treatment
In short: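 Dorsal skin was excised from six-week-old male BALB/c-nu nude mice and cleared of subcutaneous tissue. It was exposed to C6-loaded nanoparticles of the test compound, since the compound itself fluoresces weakly. Skin was processed as in the HPLC retention study, then imaged by confocal microscopy. Mean skin fluorescence intensity was calculated per group.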

Row | SMILES | NF-κB p65 expression in skin (AOD) (NF-κB (p65)) | Quantity of P. acnes in the skin (P. acnes [1]) | MIC (P. acnes [2]) [µM] | Body weight and skin tolerance ([3]; 7-d treatment period, topical 1 mg/ml hydrogel) | Reduction in swelling volume ([3]; Day 7 of treatment, topical 1 mg/ml hydrogel (Carbopol 940), 0.05 g/10 g, n = 6) [%] | Histomorphological observation (HE staining) of skin ([3]; after 7 d topical 1 mg/ml hydrogel) | TNF-α expression level in supernatant (TNF-α) | MIC (Sep.) [µM] | MIC (Sau.) [µM] | logP at 24 h [4] | IL-8 mRNA expression (IL-8 mRNA) | Penetration of C6 into the skin (CLSM) [5]
1 | C[C@H]1COC2=C1C(=O)C(=O)c1c2ccc2c1CCCC2(C)C [CTS, Cryptotanshinone] | slight reduction in NF-κB p65 expression | significantly reduced the quantity of P. acnes in the skin | 250 (≈ 74.1 µg/mL) | no significant weight loss or skin dryness and erythema | 64.9 | reduction in skin thickness, accompanied by a decrease in keratinization | although reduced, did not reach statistical significance | 125 (≈ 37 µg/mL) | 125 (≈ 37 µg/mL) | 4.49 |  | 
2 | CC(C)(C)c1ccc(S(=O)(=O)/C=C/C#N)cc1 [BAY11-7085] |  |  |  |  |  |  | substantially suppressed TNF-α expression |  |  |  | restored to normal baseline levels | 
3 | CCN(CC)c1ccc2cc(-c3nc4ccccc4s3)c(=O)oc2c1 [C6, coumarin-6] |  |  |  |  |  |  |  |  |  |  |  | solely observable in the skin's stratum corneum
